The sample as a whole holds a higher share of hits than the screen did.
ABCB1 block: human ABCB1 inhibition, ABCG2 as counter-screen; CCRF-Adr cells, JC-1 efflux, flow cytometry; inhibition, % at 6.6 µM; 190,000 compounds, 0.067% hits; in the data active means inhibition above about 40%;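 further: 0% = vehicle and 100% = reference inhibitor; higher value means more JC-1 retained so stronger ABCB1 efflux block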
Avidin fluor: avidin bead compound fluorescence profile | Avidin beads, compound fluorescence 488/530 nm, flow cytometry; active compounds read high | 220,000 compounds, 0.38% hits | fluorescence (KMESF) at 10 µM; in the data active means fluorescence above about 47
GSH fluor: compound fluoresces at 488/530 nm on GSH beads | GSH beads flow cytometry, compound fluorescence 488/530 nm; active compounds read high | fluorescence (KMESF) at 10 µM | 190,000 compounds, 0.25% hits | AID 1776; in the data active means fluorescence above about 89;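 further: glutathione beads carrying GST-tagged Bcl family fusion proteins plus one bare bead set; values are compound well signal with DMSO vehicle wells as background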
ABCG2 inh: inhibitors of human ABCG2 transporter, ABCB1 counter-screen. IgMXP3 cells, JC-1 efflux, flow cytometry. 190,000 compounds, 0.1% hits. inhibition, % at 6.6 µM;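 active means inhibition above 80%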;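 further: 0% = DMSO and 100% = nicardipine control wells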
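Incubation: cells with compound and JC-1, 10 min at 25 °C, rotating, no wash / Test system: IgMXP3 (ABCG2) plus far-red-tagged CCRF-Adr (ABCB1) cells / Compound dosing: one concentration, 6.6 µM final / Also added: JC-1 fluorescent substrate / Evaluation: efflux inhibition in percent versus controls / Detection: flow cytometry, 530 nm JC-1 signal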
Lmaj promast: inhibitors of Leishmania major promastigote growth; AID 1063; 200,000 compounds, 9% hits; inhibition, % at 10 µM; Leishmania major promastigotes, resazurin fluorescence viability;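 further: promastigotes grown with compound for 44 hours at 28 °C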
PKD1 inh: inhibitors of human PKD1 kinase; AID 797; PKD1 kinase fluorescence polarization assay; inhibition, % (concentration not given with the values); 200,000 compounds, 0.056% hits
Target sequence (Q15139 whole entry, looked up): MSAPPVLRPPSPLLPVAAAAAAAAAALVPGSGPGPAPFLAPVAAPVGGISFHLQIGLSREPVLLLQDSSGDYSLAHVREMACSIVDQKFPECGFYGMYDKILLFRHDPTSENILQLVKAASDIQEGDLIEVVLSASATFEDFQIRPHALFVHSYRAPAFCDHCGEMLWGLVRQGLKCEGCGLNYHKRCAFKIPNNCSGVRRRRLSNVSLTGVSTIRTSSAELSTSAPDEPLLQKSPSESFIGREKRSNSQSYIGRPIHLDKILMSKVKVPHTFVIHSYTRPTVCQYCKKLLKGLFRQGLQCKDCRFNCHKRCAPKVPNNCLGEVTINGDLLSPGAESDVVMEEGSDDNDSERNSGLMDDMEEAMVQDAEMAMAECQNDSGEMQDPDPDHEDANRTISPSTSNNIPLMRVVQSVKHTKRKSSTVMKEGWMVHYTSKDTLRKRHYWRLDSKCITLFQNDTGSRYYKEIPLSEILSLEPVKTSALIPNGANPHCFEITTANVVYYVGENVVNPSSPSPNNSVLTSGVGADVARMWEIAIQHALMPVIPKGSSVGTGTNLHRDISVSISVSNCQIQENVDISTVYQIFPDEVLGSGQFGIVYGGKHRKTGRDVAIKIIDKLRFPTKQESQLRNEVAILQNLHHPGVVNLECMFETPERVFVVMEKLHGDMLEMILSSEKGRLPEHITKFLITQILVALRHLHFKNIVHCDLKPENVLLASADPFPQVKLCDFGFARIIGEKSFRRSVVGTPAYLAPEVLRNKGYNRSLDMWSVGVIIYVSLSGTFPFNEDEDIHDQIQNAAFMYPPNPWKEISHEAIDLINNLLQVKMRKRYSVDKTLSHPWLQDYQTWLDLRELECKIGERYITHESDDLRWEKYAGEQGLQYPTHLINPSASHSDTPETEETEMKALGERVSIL
* marks the source's active call; other numbers are inactive results; nt = not tested or not shown. Unless noted, no stated cut-off is given here; in the data, active means inhibition above about 50%; inactive means the rest.

SMILES	ABCB1 block	Avidin fluor	GSH fluor	ABCG2 inh	Lmaj promast	PKD1 inh
O=P(O)(O)C#Cc1ccccc1	0.2	9	261*	0.4	13.7	-3.0
Cc1cc(N2CCCCC2)ccc1C=C1C(=O)N(C)C(=S)N(C)C1=O	-0.5	11	9	-2.9	99.5*	-6.5
CC1(c2ccc(Cl)cc2Cl)OCC(Cn2cncn2)O1 (configuration not stated)	0.1	10	11	-0.1	3.2	-1.1
CCOC(=O)c1c(-n2c(C)cc(/C=C3\C(=O)NC(=O)N(C)C3=O)c2C)sc2c1CCCC2	1.7	7	6	1.9	92.5*	1.5
O=C1/C(=C\c2cc3c(cc2Cl)OCO3)N2CCC1CC2	0.6	13	10	5.2	72.8*	-9.8
CN1CCc2nc3sc(C(=O)NC(C)(C)C)c(N)c3cc2C1	0.1	36	13	2.0	-0.3	-5.2
CC(=NCc1ccco1)c1c(O)n(Cc2ccccc2)c(=O)[nH]c1=O	0.8	11	6	1.5	4.3	-2.1
Cc1ccc(Cl)cc1N1CCN(CCN)CC1	0.1	9	11	0.4	100.4*	-11.3
Cc1cc(N2CCCC2)ccc1C=C(C#N)C#N	0.0	14	10	3.3	2.1	0.6
Cc1nn(Cc2ccccc2)c(C)c1C=C1C(=O)NC(=S)NC1=O	-0.4	10	6	-2.9	59.7*	-11.6
CCCNC(=O)c1c(N)n(Cc2ccc3c(c2)OCO3)c2nc3ccccc3nc12	1.1	39	17	4.3	-0.1	-2.8
CN1CCN(c2ccc(Cl)cc2N)CC1	0.2	8	28	-0.2	-2.9	-0.9
CCOC(=O)N1CCC(NC(=O)CCc2nc(C3=CCN(C)CC3)no2)CC1	0.4	166*	23	7.9	-4.0	-7.2
CC1(C)COC(Nc2ccc(Cl)cc2)=N1	0.5	8	8	1.7	37.2	1.0
CC(=O)N(C1=NCCCS1)c1ccccc1Cl	1.0	6	19	6.5	69.2*	-2.5
COc1cccc(C2CC3C(=O)C=CC2N3Cc2ccccc2)c1 (configuration not stated)	0.6	8	16	9.2	99.1*	-3.4
CCN1C(=O)/C(=C/c2ccc3c(c2)CCN3CCCCl)C(=O)NC1=S	-0.8	9	11	-7.7	100.0*	-6.5
O=c1c2ccccc2nc(-c2ccco2)n1-c1ccccc1	0.4	12	125*	5.7	-2.5	2.6
O=C1NC(=S)N(C2CC2)C(=O)/C1=C/c1ccc2c(c1)CCN2CCCCl	-1.3	8	18	-8.2	73.8*	-10.4
C=CCN1C(=O)/C(=C/c2ccc3c(c2)CCCN3CCC)C(=O)NC1=S	-0.2	13	19	-5.2	91.4*	16.9
O=C(c1ccc(-c2ccccc2)cc1)C1CCCN(Cc2ccn[nH]2)C1 (configuration not stated)	0.9	12	17	2.3	98.5*	-0.5
COC(=O)c1ccc(NC(=O)CSc2nc3ccc(N4C(=O)C5C6C=CC(C6)C5C4=O)cc3s2)cc1 (configuration not stated)	-0.1	13	12	-0.1	5.7	12.3
O=c1[nH]c(=O)n(CCc2ccc(F)cc2)c(O)c1C=NCCCn1ccnc1	0.2	11	12	0.2	0.9	-8.1
CC[C@@H](C(N)=O)N1CCCC1=O	nt	7	67	2.4	nt	nt
CCC(=NCCN1CCOCC1)c1c(O)n(C2CCCCC2)c(=O)[nH]c1=O	nt	7	nt	nt	nt	nt
SMILES	ABCB1 block	Avidin fluor	GSH fluor	ABCG2 inh	Lmaj promast	PKD1 inh
CCOC(=O)C(=CNc1ccc(C(O)(C(=O)OCC)C(F)(F)F)cc1C)C(=O)OCC (configuration not stated)	1.3	16	12	13.9	54.9*	4.0
CN(C)CC1CSCCC1(O)c1cccc(Cl)c1 (configuration not stated)	-0.5	21	14	-1.0	-4.6	-7.3
CCCCn1c(=O)c(C(=O)NCc2ccco2)c(O)c2ccccc21	0.0	22	10	1.7	-4.8	-0.8
COCCNC(=O)c1c(NC(=O)c2ccc(Br)o2)n(Cc2ccccc2)c2nc3ccccc3nc12	-5.2	6	17	-21.6	13.8	-13.0
COc1cccc(CNCCc2c[nH]c3ccccc23)c1OC	0.9	6	15	3.5	8.8	-2.2
CSc1ccc(CN2CCN(Cc3ccccc3Cl)CC2)cc1	1.6	22	13	5.3	82.3*	3.4
O=C(c1cc2cc3ccc(Cl)cc3nc2o1)N1CCC2(CC1)OCCO2	1.1	18	27	62.0	-3.8	-4.0
CC(C)CN(CC(C)C)c1ccc(C=C2C(=O)NC(=S)NC2=O)cc1[N+](=O)[O-]	-0.7	13	22	-3.6	81.3*	-3.7
CN1CCN(c2ccc([N+](=O)[O-])c(N/N=C3\CN4CCC3CC4)c2)CC1	0.0	22	10	1.8	91.8*	-4.1
CCCCNC(=O)c1c(N)n(CCCOC)c2nc3ccccc3nc12	1.1	39	12	4.5	19.3	-4.3
C/C(=N\N=C(N)N)c1ccccc1	nt	7	nt	nt	nt	nt
CCOC(=O)C(O)(c1ccc(N=c2ccccn2C)cc1)C(F)(F)F (configuration not stated)	nt	7	nt	nt	nt	nt
O=P(c1ccccc1)(c1ccccc1)N1CCCCC1	0.0	23	14	0.1	-7.3	-28.1
O=C(c1ccc2c(c1)OCO2)C1CCCN(Cc2ccccn2)C1 (configuration not stated)	0.6	13	13	1.3	-5.3	1.4
C=CCn1c(O)c(/C(C)=N/N2CCCCC2)c(=O)[nH]c1=O	nt	8	nt	nt	nt	nt
CCCC1COC(Cn2cncn2)(c2ccc(Cl)cc2Cl)O1 (configuration not stated)	0.6	16	10	4.9	91.7*	-2.4
C(=NC12CN3CN(CN(C3)C1)C2)c1cccnc1	1.1	29	24	2.2	6.4	-0.9
CCOC(=O)[C@]1(C#N)[C@@H]2C=CC(C(C)=O)=CN2[C@@H](C(N)=O)[C@@H]1c1ccsc1	0.1	36	10	1.2	-6.7	0.2
CC(C)CNC(=O)c1c(N)n(Cc2ccc3c(c2)OCO3)c2nc3ccccc3nc12	0.7	31	26	9.9	67.5*	0.0
Oc1cccc(/C=N/NP(=S)(c2ccccc2)c2ccccc2)c1	0.5	4	14	2.0	83.1*	-9.5
O=C(CN1C(=O)CN=C(c2ccccc2)c2ccccc21)NCc1ccco1	0.6	5	38	1.0	0.1	-0.5
Fc1ccccc1CCNCc1cccc2ccccc12	3.5	15	11	17.5	77.4*	-9.8
Cc1cc(/C=C2\C(=O)NC(=O)N(Cc3ccccc3)C2=O)c(C)n1-c1ccc(Cl)c(C(=O)O)c1	-0.7	1	6	-4.6	-2.2	-6.8
Clc1ccc(COC(Cn2ccnc2)c2ccc(Cl)cc2Cl)cc1 (configuration not stated)	0.7	10	21	1.4	98.3*	-4.6
CCOC(=O)c1ccc(N=Cc2c(O)n(-c3ccccc3F)c(=S)[nH]c2=O)cc1	-0.4	14	5	-1.2	61.2*	4.0

High-throughput results (PubChem BioAssay)
